# Laboratory results from paper PMC5643981 (Chemical Science, 2017).
# Marks after values point to notes of the source that are not given here.
# Key:
# [1] = test system: Pseudomonas aeruginosa strain PAO1 biofilm; experiment: Biofilm inhibition; type: cell-based
# How it was run: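 PAO1 grown overnight in LB at 37 °C with 180 rpm shaking, washed in 0.25% (w/v) nutrient broth no. 2 and set to OD600 1. 20 μL goes into 180 μL of the same medium with sterile-filtered test compound and polymyxin B. Incubated humid, static, 24–25 h at 37 °C, washed twice with water. Viability read by 0.5 mM WST-8 + 20 μM phenazine ethosulfate (2.5–3 h, 37 °C), supernatant A450.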
# [2] = test system: Pseudomonas aeruginosa strain PAO1 biofilm; experiment: Dispersal of preformed biofilm; type: cell-based
# How it was run: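 Biofilm formed 24 h at 37 °C, static, in 0.25% (w/v) nutrient broth no. 2 from washed overnight PAO1 (OD600 1) without compound. Wells washed twice with water, then given sterile-filtered test compound plus polymyxin B in the same broth for another 24 h at 37 °C, static. After two washes, stained with 0.5 mM WST-8 + 20 μM phenazine ethosulfate (2.5–3 h, 37 °C); supernatant A450 read.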
substance,measurement,setting,value
Polymyxin B [Pmx],MBIC of Pmx +0.5 μg mL^–1 36b,[1]; Pmx in the presence of 0.5 μg mL^–1 36b,1.5 μg mL^–1
same,MBIC of Pmx +1 μg mL^–1 29b,[1]; Pmx in the presence of 1 μg mL^–1 29b,1.5 μg mL^–1
same,"Dispersal, Pmx with 29b",[2]; Measured with 8 μg mL^–1 of 29b in the presence of 1.5 μg mL^–1 of Pmx,100% ^i
same,"Dispersal, Pmx with 36b",[2]; Measured with 8 μg mL^–1 of 36b in the presence of 1.5 μg mL^–1 of Pmx,100% ^i
